Measurements reported in ChEMBL document CHEMBL1149790, “Synthesis of some novel thiourea derivatives obtained from 5-[(4-aminophenoxy)methyl]-4-alkyl/aryl-2,4-dihydro-3H-1,2,4-triazole-3-thiones and evaluation as antiviral/anti-HIV and anti-tuberculosis agents” (Eur J Med Chem, 2008).
Converted amounts (≈) assume the structure as drawn. The source made the active and inactive calls. No cut-off for these calls is given here.

Key:
[1] = test system: Coxsackievirus B4; test: Antiviral activity against Coxsackie virus B4 in human HeLa cells assessed as inhibition of virus-induced cytopathogenicity; type: functional; settings: Enterovirus B
Procedure, shortened: (§1)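 Confluent cell monolayers (E6SM, HEL, HeLa or Vero, per line) inoculated with 100 CCID50 virus; 1 h adsorption, residual virus removed, then incubated with compound at 400, 200, 100 … µg/ml. Cytopathicity scored once complete in untreated virus controls; MIC = concentration inhibiting virus-induced cytopathicity.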

[2] = test system: Mycobacterium tuberculosis; test: Antitubercular activity against Mycobacterium tuberculosis H37Rv at 6.25 ug/ml by MABA assay; type: functional
[3] = test system: Human betaherpesvirus 5; test: Antiviral activity against human cytomegalovirus Davis infected HEL cells assessed as reduction in virus plaque formation; type: functional, organism-based; settings: Human betaherpesvirus 5, Davis
[4] = Cytotoxicity against human HEL cells assessed as reduction of cell growth; type: cell-based
Procedure, shortened: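 HEL cells; CC50 = compound concentration reducing cell growth by 50%.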

[5] = test system: Human immunodeficiency virus 2; test: Antiviral activity against HIV2 ROD in human MT4 cells assessed as protection against virus-induced cytopathogenicity by MTT assay; type: functional, organism-based; design: Activity: concentration or dose not given beside the values; settings: for IC50: Human immunodeficiency virus 2, ROD, MT4
Procedure, shortened: (§2)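 MT-4 cells at 6 × 10⁵ cells/ml infected with HIV-1 IIIB or HIV-2 ROD at 100–300 CCID50; compounds in serial five-fold dilutions, triplicate mock- and virus-infected wells. MTT viability read at 540 and 690 nm after 5 days, median OD of three wells; EC50 = 50% protection from viral cytopathic effect.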

[6] = test system: Human alphaherpesvirus 1; test: Antiviral activity against HSV1 KOS in human E6SM cells assessed as reduction of virus-induced cytopathogenicity; type: functional; settings: Human alphaherpesvirus 1, KOS; procedure, shortened: as §1
[7] = test system: Vesicular stomatitis virus; test: Antiviral activity against in Vesicular stomatitis virus in human HEL cells assessed as reduction of virus-induced cytopathogenicity; type: functional; procedure, shortened: as §1
[8] = Cytotoxicity against human HeLa cells; type: cell-based
Procedure, shortened: (§3)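 Uninfected cell cultures exposed to test compounds alongside antiviral assays; minimum cytotoxic concentration (MCC) = concentration causing a microscopically detectable alteration of cell morphology.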

[9] = test system: Human alphaherpesvirus 2; test: Antiviral activity against HSV2 G in human E6SM cells assessed as reduction of virus-induced cytopathogenicity; type: functional; settings: Human alphaherpesvirus 2, G; procedure, shortened: as §1
[10] = test system: Human betaherpesvirus 5; test: Antiviral activity against human cytomegalovirus AD169 infected HEL cells assessed as reduction in virus plaque formation; type: functional, organism-based; settings: Human betaherpesvirus 5, AD169, HEL
[11] = test system: Human alphaherpesvirus 2; test: Antiviral activity against HSV2 G in human HEL cells assessed as reduction of virus-induced cytopathogenicity; type: functional; settings: Human alphaherpesvirus 2, G; procedure, shortened: as §1
[12] = Cytotoxicity against human E6SM cells; type: cell-based; settings: E6SM cells; procedure, shortened: as §3
[13] = test system: Vero; test: Cytotoxicity against african green monkey Vero cells; type: cell-based; settings: chlorocebus sabaeus; procedure, shortened: as §3
[14] = test system: Vesicular stomatitis virus; test: Antiviral activity against in Vesicular stomatitis virus in human E6SM cells assessed as reduction of virus-induced cytopathogenicity; type: functional; procedure, shortened: as §1
[15] = test system: Human alphaherpesvirus 1; test: Antiviral activity against HSV1 KOS in human HEL cells assessed as reduction of virus-induced cytopathogenicity; type: functional; settings: Human alphaherpesvirus 1, KOS; procedure, shortened: as §1
[16] = test system: Human alphaherpesvirus 1; test: Antiviral activity against thymidine kinase deficient and acyclovir resistant HSV1 KOS in human HEL cells assessed as reduction of virus-induced cytopathogenicity; type: functional; settings: Human alphaherpesvirus 1, KOS; procedure, shortened: as §1
[17] = test system: Human immunodeficiency virus 1; test: Antiviral activity against HIV1 3B in human MT4 cells assessed as protection against virus-induced cytopathogenicity by MTT assay; type: functional, organism-based; design: Activity: concentration or dose not given beside the values; settings: for IC50: Human immunodeficiency virus 1, 3B, MT4; procedure, shortened: as §2
[18] = test system: Human alphaherpesvirus 3; test: Antiviral activity against TK- VZV 07/1 infected HEL cells assessed as reduction in virus plaque formation; type: functional, organism-based; settings: Human alphaherpesvirus 3, 07/1, HEL
[19] = test system: Sindbis virus; test: Antiviral activity against Sindbis virus in african green monkey Vero cells assessed as reduction of virus-induced cytopathogenicity; type: functional; procedure, shortened: as §1
[20] = test system: Human respirovirus 3; test: Antiviral activity against Parainfluenza 3 virus in african green monkey Vero cells assessed as reduction of virus-induced cytopathogenicity; type: functional; procedure, shortened: as §1
[21] = test system: Respiratory syncytial virus; test: Antiviral activity against respiratory syncytial virus in human HeLa cells assessed as inhibition of virus-induced cytopathogenicity; type: functional; procedure, shortened: as §1
[22] = test system: Mammalian orthoreovirus 1; test: Antiviral activity against Reo virus 1 in african green monkey Vero cells assessed as reduction of virus-induced cytopathogenicity; type: functional; procedure, shortened: as §1
[23] = test system: Human alphaherpesvirus 3; test: Antiviral activity against TK+ VZV OKA infected HEL cells assessed as reduction in virus plaque formation; type: functional, organism-based; settings: Human alphaherpesvirus 3, OKA
[24] = test system: Punta Toro virus; test: Antiviral activity against Punta Toro virus in african green monkey Vero cells assessed as reduction of virus-induced cytopathogenicity; type: functional; procedure, shortened: as §1
[25] = Cytotoxicity against human HEL cells assessed as alteration of cell morphology; type: cell-based; procedure, shortened: as §3
[26] = test system: Coxsackievirus B4; test: Antiviral activity against Coxsackie virus B4 in african green monkey Vero cells assessed as reduction of virus-induced cytopathogenicity; type: functional; settings: Enterovirus B; procedure, shortened: as §1
[27] = Cytotoxicity against human MT4 cells by MTT assay; type: cell-based
Procedure, shortened: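 Mock-infected MT-4 cells (6 × 10⁵ cells/ml) with serial five-fold compound dilutions in triplicate; MTT reduction read at 540 and 690 nm after 5 days, median OD of three wells; CC50 = concentration reducing OD540 of mock-infected control by 50%.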

[28] = test system: Vesicular stomatitis virus; test: Antiviral activity against vesicular stomatitis virus in human HeLa cells assessed as inhibition of virus-induced cytopathogenicity; type: functional; procedure, shortened: as §1
[29] = test system: Human alphaherpesvirus 1; test: Antiviral activity against thymidine kinase deficient and acyclovir resistant HSV1 KOS in human E6SM cells assessed as reduction of virus-induced cytopathogenicity; type: functional; settings: Human alphaherpesvirus 1, KOS; procedure, shortened: as §1

| Compound | MIC [1] | Activity [2] | EC50 [3] | CC50 [4] | Activity [5] | IC50 [5] | MIC [6] | MIC [7] | MCC [8] | MIC [9] | EC50 [10] | MIC [11] | MCC [12] | Activity [13] | MIC [14] | MIC [15] | MIC [16] | Activity [17] | IC50 [17] | EC50 [18] | also measured |
| --- | --- | --- | --- | --- | --- | --- | --- | --- | --- | --- | --- | --- | --- | --- | --- | --- | --- | --- | --- | --- | --- |
| C=CCn1c(COc2ccc(NC(=S)NCC)cc2)n[nH]c1=S | > 80 µg/mL | inactive | > 100 µg/mL | > 50 µg/mL | 2.5% | > 86.2 µg/mL | > 400 µg/mL | > 400 µg/mL | 400 µg/mL | > 400 µg/mL | > 100 µg/mL | > 400 µg/mL | > 400 µg/mL | 400 µg/mL | > 400 µg/mL | > 400 µg/mL | > 400 µg/mL | 4% | > 76.5 µg/mL | 64 µg/mL (≈ 183 µM) | MIC [19]: > 80 µg/mL; MIC [20]: > 80 µg/mL; MIC [21]: > 80 µg/mL; MIC [22]: > 80 µg/mL; EC50 [23]: 64 µg/mL (≈ 183 µM); MIC [24]: > 80 µg/mL; MCC [25]: > 400 µg/mL; MIC [26]: 80 µg/mL (≈ 229 µM); CC50 [27]: 90 µg/mL (≈ 258 µM); MIC [28]: > 80 µg/mL; MIC [29]: > 400 µg/mL |
| CCNC(=S)Nc1ccc(OCc2n[nH]c(=S)n2C)cc1 | > 80 µg/mL | inactive | > 100 µg/mL | > 50 µg/mL | 2% | > 125 µg/mL | > 400 µg/mL | > 400 µg/mL | 400 µg/mL | 240 µg/mL (≈ 742 µM) | > 100 µg/mL | 240 µg/mL (≈ 742 µM) | > 400 µg/mL | 400 µg/mL | > 400 µg/mL | > 400 µg/mL | 240 µg/mL (≈ 742 µM) | 1.5% | > 107 µg/mL | > 100 µg/mL | MIC [19]: > 80 µg/mL; MIC [20]: > 80 µg/mL; MIC [21]: > 80 µg/mL; MIC [22]: > 80 µg/mL; EC50 [23]: > 100 µg/mL; MIC [24]: > 80 µg/mL; MCC [25]: > 400 µg/mL; MIC [26]: > 80 µg/mL; CC50 [27]: ≥ 107 µg/mL; MIC [28]: > 80 µg/mL; MIC [29]: 240 µg/mL (≈ 742 µM) |
| CCn1c(COc2ccc(NC(=S)NC)cc2)n[nH]c1=S | > 80 µg/mL | inactive | > 100 µg/mL | > 50 µg/mL | 2% | > 77.9 µg/mL | > 400 µg/mL | > 400 µg/mL | 400 µg/mL | > 400 µg/mL | 63 µg/mL (≈ 195 µM) | > 400 µg/mL | > 400 µg/mL | 400 µg/mL | > 400 µg/mL | > 400 µg/mL | > 400 µg/mL | 1.5% | > 68.1 µg/mL | 88 µg/mL (≈ 272 µM) | MIC [19]: > 80 µg/mL; MIC [20]: > 80 µg/mL; MIC [21]: > 80 µg/mL; MIC [22]: > 80 µg/mL; EC50 [23]: > 100 µg/mL; MIC [24]: > 80 µg/mL; MCC [25]: > 400 µg/mL; MIC [26]: > 80 µg/mL; CC50 [27]: 76.8 µg/mL (≈ 237 µM); MIC [28]: > 80 µg/mL; MIC [29]: > 400 µg/mL |
| Nc1ccc(OCc2n[nH]c(=S)n2-c2ccccc2)cc1 | > 400 µg/mL | inactive | > 100 µg/mL | > 50 µg/mL | 2.5% | > 125 µg/mL | > 400 µg/mL | > 400 µg/mL | > 400 µg/mL | 240 µg/mL (≈ 804 µM) | > 100 µg/mL | 240 µg/mL (≈ 804 µM) | > 400 µg/mL | 400 µg/mL | > 400 µg/mL | > 400 µg/mL | > 400 µg/mL | 2% | > 125 µg/mL | > 100 µg/mL | MIC [19]: > 80 µg/mL; MIC [20]: > 80 µg/mL; MIC [21]: > 400 µg/mL; MIC [22]: > 80 µg/mL; EC50 [23]: > 100 µg/mL; MIC [24]: > 80 µg/mL; MCC [25]: > 400 µg/mL; MIC [26]: 48 µg/mL (≈ 161 µM); CC50 [27]: > 125 µg/mL; MIC [28]: > 400 µg/mL; MIC [29]: > 400 µg/mL |
